Source: ChEMBL document CHEMBL2346519, “Substituted indolin-2-ones as p90 ribosomal S6 protein kinase 2 (RSK2) inhibitors: Molecular docking simulation and structure-activity relationship analysis” (Bioorg Med Chem, 2013)

Legend:
[1] = target: Vascular endothelial growth factor receptor 2 (Homo sapiens) (UniProt P35968); test: Inhibition of KDR (unknown origin) at 3 uM after 10 mins by mobility shift assay relative to control
[2] = target: Ribosomal protein S6 kinase beta-1 (Homo sapiens) (UniProt P23443); test: Inhibition of p70S6K (unknown origin) at 10 uM after 10 mins by mobility shift assay relative to control
[3] = target: Mast/stem cell growth factor receptor Kit (Homo sapiens) (UniProt P10721); details: 3 uM
[4] = target: Mitogen-activated protein kinase 9 (Homo sapiens) (UniProt P45984); test: Inhibition of JNK2 (unknown origin) at 10 uM after 10 mins by mobility shift assay relative to control
[5] = target: Mitogen-activated protein kinase 3 (Homo sapiens) (UniProt P27361); test: Inhibition of ERK1 (unknown origin) at 10 uM after 10 mins by mobility shift assay relative to control
[6] = target: Protein kinase C alpha type (Homo sapiens) (UniProt P17252); test: Inhibition of PKC alpha (unknown origin) using PIP2 as substrate at 3 uM after 1 hr by Kinase-Glo assay relative to control
[7] = target: Fibroblast growth factor receptor 1 (Homo sapiens) (UniProt P11362); details: 3 uM
[8] = target: T1, RAC-alpha serine/threonine-protein kinase (Homo sapiens, UniProt P31749); test: Inhibition of AKT1 (unknown origin) at 10 uM after 10 mins by mobility shift assay relative to control
[9] = target: Hepatocyte growth factor receptor (Homo sapiens) (UniProt P08581); test: Inhibition of c-MET (unknown origin) at 3 uM after 10 mins by mobility shift assay relative to control
[10] = target: Tyrosine-protein kinase ABL1 (Homo sapiens) (UniProt P00519); test: Inhibition of ABL (unknown origin) at 10 uM after 10 mins by mobility shift assay relative to control
[11] = target: Platelet-derived growth factor receptor alpha (Homo sapiens) (UniProt P16234); test: Inhibition of PDGFRalpha (unknown origin) at 3 uM after 10 mins by mobility shift assay relative to control
[12] = target: Mitogen-activated protein kinase 9 (Homo sapiens) (UniProt P45984); test: Inhibition of JNK2 (unknown origin) at 3 uM after 10 mins by mobility shift assay relative to control
[13] = target: 3-phosphoinositide-dependent protein kinase 1 (Homo sapiens) (UniProt O15530); test: Inhibition of PDK1 (unknown origin) at 3 uM after 10 mins by mobility shift assay relative to control
[14] = target: Hepatocyte growth factor receptor (Homo sapiens) (UniProt P08581); test: Inhibition of c-MET (unknown origin) at 10 uM after 10 mins by mobility shift assay relative to control
[15] = target: Proto-oncogene tyrosine-protein kinase Src (Homo sapiens) (UniProt P12931); details: 10 uM
[16] = target: 3-phosphoinositide-dependent protein kinase 1 (Homo sapiens) (UniProt O15530); test: Inhibition of PDK1 (unknown origin) at 10 uM after 10 mins by mobility shift assay relative to control
MCF7 = test: Cytotoxicity against human MCF7 cells assessed as growth inhibition after 48 hrs by MTT assay; type: functional, cell-based; details: MCF7, 48 h
Method in brief: (§1)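 MCF-7 cells grown in DMEM plus 10% FBS and PC 3 cells in F-12K, both seeded at 5 × 10^3 per well. Cells were exposed to compounds at various concentrations for 48 h. MTT was then added for 4 h at 37 °C in 5% CO2, formazan was dissolved in DMSO, and absorbance was read at 570 nm. IC50 was taken from inhibition curves of three independent experiments and measured only where inhibition at 100 µM exceeded 50%.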

[17] = target: Fibroblast growth factor receptor 1 (Homo sapiens) (UniProt P11362); details: 10 uM
[18] = target: T1, RAC-alpha serine/threonine-protein kinase; test: Inhibition of AKT1 (unknown origin) after 10 mins by mobility shift assay
[19] = target: Fibroblast growth factor receptor 3 (Homo sapiens) (UniProt P22607); details: 3 uM
[20] = target: Aurora kinase B (Homo sapiens) (UniProt Q96GD4); test: Inhibition of Aurora B (unknown origin) at 10 uM after 10 mins by mobility shift assay relative to control
[21] = target: T2, Mitogen-activated protein kinase 14 (Homo sapiens, UniProt Q16539); details: 10 uM
[22] = target: Ribosomal protein S6 kinase beta-1 (Homo sapiens) (UniProt P23443); details: 3 uM
[23] = target: Mitogen-activated protein kinase 3 (Homo sapiens) (UniProt P27361); details: 3 uM
[24] = target: Mast/stem cell growth factor receptor Kit (Homo sapiens) (UniProt P10721); test: Inhibition of cKit (unknown origin) at 10 uM after 10 mins by mobility shift assay relative to control
[25] = target: T1, RAC-alpha serine/threonine-protein kinase; test: Inhibition of AKT1 (unknown origin) at 3 uM after 10 mins by mobility shift assay relative to control
[26] = target: T2, Mitogen-activated protein kinase 14; details: 3 uM
[27] = target: Platelet-derived growth factor receptor alpha (Homo sapiens) (UniProt P16234); test: Inhibition of PDGFRalpha (unknown origin) at 10 uM after 10 mins by mobility shift assay relative to control
[28] = target: Tyrosine-protein kinase Lyn (Homo sapiens) (UniProt P07948); test: Inhibition of LYNA (unknown origin) at 3 uM after 10 mins by mobility shift assay relative to control
[29] = target: T2, Mitogen-activated protein kinase 14; test: Inhibition of p38alpha (unknown origin) after 10 mins by mobility shift assay
[30] = target: Serine/threonine-protein kinase pim-1 (Homo sapiens) (UniProt P11309); test: Inhibition of PIM1 (unknown origin) at 10 uM after 10 mins by mobility shift assay relative to control
[31] = target: T3, Ribosomal protein S6 kinase alpha-3 (Homo sapiens, UniProt P51812); test: Inhibition of RSK2 (unknown origin) using AKRRRLSSLRA as substrate at 10 uM after 60 mins by fluorescence assay relative to control
[32] = target: Ribosomal protein S6 kinase alpha-5 (Homo sapiens) (UniProt O75582); details: 3 uM
[33] = target: Tyrosine-protein kinase Lyn (Homo sapiens) (UniProt P07948); test: Inhibition of LYN-A (unknown origin) at 10 uM after 10 mins by mobility shift assay relative to control
[34] = target: T3, Ribosomal protein S6 kinase alpha-3; details: 3 uM
[35] = target: Tyrosine-protein kinase Lck (Homo sapiens) (UniProt P06239); details: 10 uM
[36] = target: Fibroblast growth factor receptor 3 (Homo sapiens) (UniProt P22607); details: 10 uM
[37] = target: Tyrosine-protein kinase Lck (Homo sapiens) (UniProt P06239); details: 3 uM
[38] = target: Glycogen synthase kinase-3 beta (Homo sapiens) (UniProt P49841); details: 3 uM
PC-3 = test: Cytotoxicity against human PC3 cells assessed as growth inhibition after 48 hrs by MTT assay; type: functional, cell-based; details: PC-3, 48 h; method in brief: as §1
[39] = target: Protein kinase C alpha type (Homo sapiens) (UniProt P17252); test: Inhibition of PKC alpha (unknown origin) using PIP2 as substrate at 10 uM after 1 hr by Kinase-Glo assay relative to control
[40] = target: Tyrosine-protein kinase ABL1 (Homo sapiens) (UniProt P00519); test: Inhibition of ABL (unknown origin) at 3 uM after 10 mins by mobility shift assay relative to control
[41] = target: T3, Ribosomal protein S6 kinase alpha-3; test: Inhibition of RSK2 (unknown origin) using AKRRRLSSLRA as substrate after 60 mins by fluorescence assay
[42] = target: Aurora kinase B (Homo sapiens) (UniProt Q96GD4); test: Inhibition of Aurora B (unknown origin) at 3 uM after 10 mins by mobility shift assay relative to control
[43] = target: Serine/threonine-protein kinase pim-1 (Homo sapiens) (UniProt P11309); test: Inhibition of PIM1 (unknown origin) at 3 uM after 10 mins by mobility shift assay relative to control
[44] = target: Glycogen synthase kinase-3 beta (Homo sapiens) (UniProt P49841); details: 10 uM
[45] = target: Proto-oncogene tyrosine-protein kinase Src (Homo sapiens) (UniProt P12931); test: Inhibition of SRC (unknown origin) at 3 uM after 10 mins by mobility shift assay relative to control
[46] = target: Ribosomal protein S6 kinase alpha-5 (Homo sapiens) (UniProt O75582); test: Inhibition of MSK1 (unknown origin) at 10 uM after 10 mins by mobility shift assay relative to control
[47] = target: Vascular endothelial growth factor receptor 2 (Homo sapiens) (UniProt P35968); details: 10 uM

T2 sequence (Q16539 whole entry): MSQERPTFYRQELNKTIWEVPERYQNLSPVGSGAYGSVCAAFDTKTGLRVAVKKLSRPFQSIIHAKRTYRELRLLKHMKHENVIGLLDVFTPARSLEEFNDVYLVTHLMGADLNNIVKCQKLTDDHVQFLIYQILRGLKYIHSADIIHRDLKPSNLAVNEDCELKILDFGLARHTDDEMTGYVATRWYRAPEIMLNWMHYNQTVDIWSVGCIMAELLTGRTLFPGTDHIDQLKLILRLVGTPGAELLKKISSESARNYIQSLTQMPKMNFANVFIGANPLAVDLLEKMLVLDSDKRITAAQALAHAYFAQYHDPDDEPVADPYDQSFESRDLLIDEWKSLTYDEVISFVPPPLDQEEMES
T1 sequence (P31749 whole entry): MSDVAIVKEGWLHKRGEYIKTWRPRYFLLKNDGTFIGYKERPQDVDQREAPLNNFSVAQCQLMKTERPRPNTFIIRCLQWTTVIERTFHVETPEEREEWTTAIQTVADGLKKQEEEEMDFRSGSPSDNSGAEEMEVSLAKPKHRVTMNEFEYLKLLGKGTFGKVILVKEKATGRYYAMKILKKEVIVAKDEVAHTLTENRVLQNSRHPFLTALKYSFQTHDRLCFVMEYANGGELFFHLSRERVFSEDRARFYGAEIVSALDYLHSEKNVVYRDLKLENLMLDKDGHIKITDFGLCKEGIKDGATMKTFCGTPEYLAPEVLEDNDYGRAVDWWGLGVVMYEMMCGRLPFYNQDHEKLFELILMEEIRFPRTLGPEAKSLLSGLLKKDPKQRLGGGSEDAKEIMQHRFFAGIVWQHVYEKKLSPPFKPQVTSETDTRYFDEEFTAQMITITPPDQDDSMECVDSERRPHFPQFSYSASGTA
T3 sequence (P51812 whole entry): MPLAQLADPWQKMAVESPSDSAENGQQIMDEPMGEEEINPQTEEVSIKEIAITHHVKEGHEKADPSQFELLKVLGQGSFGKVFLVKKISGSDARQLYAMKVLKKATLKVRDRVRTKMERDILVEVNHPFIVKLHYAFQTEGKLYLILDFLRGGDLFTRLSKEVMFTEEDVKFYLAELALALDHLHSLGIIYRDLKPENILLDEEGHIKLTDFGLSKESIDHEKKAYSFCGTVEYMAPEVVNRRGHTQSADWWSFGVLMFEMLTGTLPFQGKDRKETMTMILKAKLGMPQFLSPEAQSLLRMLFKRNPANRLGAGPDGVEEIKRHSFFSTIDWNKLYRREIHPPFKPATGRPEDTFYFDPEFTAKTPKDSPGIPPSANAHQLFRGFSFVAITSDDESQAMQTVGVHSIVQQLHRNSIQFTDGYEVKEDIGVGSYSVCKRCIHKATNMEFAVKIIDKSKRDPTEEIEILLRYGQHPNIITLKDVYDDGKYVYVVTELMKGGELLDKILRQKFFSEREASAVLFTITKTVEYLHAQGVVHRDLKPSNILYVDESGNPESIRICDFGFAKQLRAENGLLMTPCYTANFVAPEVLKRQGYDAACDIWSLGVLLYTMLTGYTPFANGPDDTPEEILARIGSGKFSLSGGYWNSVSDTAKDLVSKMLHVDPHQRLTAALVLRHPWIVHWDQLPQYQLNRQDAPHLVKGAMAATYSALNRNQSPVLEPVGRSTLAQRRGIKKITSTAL
Sequence of Aurora kinase B (Homo sapiens) (Q96GD4 whole entry): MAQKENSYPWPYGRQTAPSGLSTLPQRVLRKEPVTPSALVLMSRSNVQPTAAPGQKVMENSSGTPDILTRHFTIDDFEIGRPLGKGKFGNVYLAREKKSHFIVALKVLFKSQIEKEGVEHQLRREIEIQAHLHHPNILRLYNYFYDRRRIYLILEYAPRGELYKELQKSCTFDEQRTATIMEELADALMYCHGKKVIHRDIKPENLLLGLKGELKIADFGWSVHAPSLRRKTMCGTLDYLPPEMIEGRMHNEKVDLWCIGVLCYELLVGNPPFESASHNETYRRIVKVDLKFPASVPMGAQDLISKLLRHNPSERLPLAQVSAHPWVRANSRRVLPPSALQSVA
Sequence of Proto-oncogene tyrosine-protein kinase Src (Homo sapiens) (P12931 2-536 limits assumed): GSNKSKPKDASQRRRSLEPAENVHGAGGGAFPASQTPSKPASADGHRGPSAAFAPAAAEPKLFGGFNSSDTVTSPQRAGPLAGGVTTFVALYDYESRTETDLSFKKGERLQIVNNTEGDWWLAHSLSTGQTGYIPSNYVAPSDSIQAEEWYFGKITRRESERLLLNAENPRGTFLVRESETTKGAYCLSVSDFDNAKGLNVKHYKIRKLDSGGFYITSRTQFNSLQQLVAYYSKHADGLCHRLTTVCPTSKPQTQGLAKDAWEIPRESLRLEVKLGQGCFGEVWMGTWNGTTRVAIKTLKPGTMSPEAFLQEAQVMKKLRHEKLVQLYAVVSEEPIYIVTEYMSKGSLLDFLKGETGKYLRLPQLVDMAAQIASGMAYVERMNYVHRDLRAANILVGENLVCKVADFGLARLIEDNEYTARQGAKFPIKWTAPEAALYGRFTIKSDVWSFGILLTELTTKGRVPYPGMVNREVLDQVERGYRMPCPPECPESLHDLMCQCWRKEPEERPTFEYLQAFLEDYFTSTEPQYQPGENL
Sequence of Mitogen-activated protein kinase 3 (Homo sapiens) (P27361 whole entry): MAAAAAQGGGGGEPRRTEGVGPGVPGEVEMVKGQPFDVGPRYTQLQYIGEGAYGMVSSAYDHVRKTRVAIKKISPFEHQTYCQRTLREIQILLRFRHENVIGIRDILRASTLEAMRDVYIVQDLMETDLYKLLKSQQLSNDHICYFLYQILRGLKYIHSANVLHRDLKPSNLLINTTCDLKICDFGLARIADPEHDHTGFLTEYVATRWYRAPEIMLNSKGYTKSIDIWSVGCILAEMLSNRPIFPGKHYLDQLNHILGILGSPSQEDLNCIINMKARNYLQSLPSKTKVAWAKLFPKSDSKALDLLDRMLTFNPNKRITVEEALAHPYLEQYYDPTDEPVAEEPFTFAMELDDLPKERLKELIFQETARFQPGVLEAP
Sequence of Mitogen-activated protein kinase 9 (Homo sapiens) (P45984 whole entry, looked up): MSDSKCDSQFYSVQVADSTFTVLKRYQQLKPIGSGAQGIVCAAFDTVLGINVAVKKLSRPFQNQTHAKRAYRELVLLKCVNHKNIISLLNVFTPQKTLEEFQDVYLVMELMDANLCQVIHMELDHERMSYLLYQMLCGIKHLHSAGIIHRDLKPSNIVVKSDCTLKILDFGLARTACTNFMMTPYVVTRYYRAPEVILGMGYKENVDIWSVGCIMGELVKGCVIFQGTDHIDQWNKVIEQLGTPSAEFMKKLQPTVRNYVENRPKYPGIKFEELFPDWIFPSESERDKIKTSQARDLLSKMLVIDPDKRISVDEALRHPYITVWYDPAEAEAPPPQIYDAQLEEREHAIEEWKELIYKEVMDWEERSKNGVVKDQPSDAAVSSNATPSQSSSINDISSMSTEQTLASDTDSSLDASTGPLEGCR
Sequence of Glycogen synthase kinase-3 beta (Homo sapiens) (P49841 whole entry, looked up): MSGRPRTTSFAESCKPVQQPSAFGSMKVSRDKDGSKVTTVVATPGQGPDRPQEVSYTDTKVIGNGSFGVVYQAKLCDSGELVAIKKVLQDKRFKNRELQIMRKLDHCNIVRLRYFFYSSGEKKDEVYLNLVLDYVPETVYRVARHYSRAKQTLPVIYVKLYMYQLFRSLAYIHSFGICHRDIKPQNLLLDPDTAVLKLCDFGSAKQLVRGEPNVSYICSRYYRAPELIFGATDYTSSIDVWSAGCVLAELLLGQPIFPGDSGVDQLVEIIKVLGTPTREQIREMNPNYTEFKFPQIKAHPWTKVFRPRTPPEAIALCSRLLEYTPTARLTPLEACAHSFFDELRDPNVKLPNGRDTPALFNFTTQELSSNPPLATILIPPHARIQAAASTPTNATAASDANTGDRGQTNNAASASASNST
Sequence of Ribosomal protein S6 kinase beta-1 (Homo sapiens) (P23443 whole entry, looked up): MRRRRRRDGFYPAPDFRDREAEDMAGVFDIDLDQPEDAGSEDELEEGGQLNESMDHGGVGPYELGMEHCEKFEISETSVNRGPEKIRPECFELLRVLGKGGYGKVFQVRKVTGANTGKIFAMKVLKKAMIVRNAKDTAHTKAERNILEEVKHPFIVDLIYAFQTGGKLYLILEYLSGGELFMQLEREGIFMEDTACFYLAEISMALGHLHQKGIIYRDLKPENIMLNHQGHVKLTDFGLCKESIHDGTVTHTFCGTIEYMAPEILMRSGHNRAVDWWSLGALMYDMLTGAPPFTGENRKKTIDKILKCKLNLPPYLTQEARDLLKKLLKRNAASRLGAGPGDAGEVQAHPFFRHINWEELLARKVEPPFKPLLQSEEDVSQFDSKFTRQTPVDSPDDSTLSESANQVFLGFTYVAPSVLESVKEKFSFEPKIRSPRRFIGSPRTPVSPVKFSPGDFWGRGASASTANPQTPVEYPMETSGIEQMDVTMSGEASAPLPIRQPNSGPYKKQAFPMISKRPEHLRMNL

**Q.** Which results are given for O=C1Nc2ccccc2/C1=C/c1c[nH]nc1-c1ccccc1[N+](=O)[O-]?
**A.** inhibition [1]: 39%; inhibition [2]: 71%; inhibition [3]: 55%; inhibition [4]: 71%; inhibition [5]: 57%; inhibition [6]: 4.4%; inhibition [7]: 44%; inhibition [8]: 8.3%; inhibition [9]: 12%; inhibition [10]: 67%; inhibition [11]: 20%; inhibition [12]: 36%; inhibition [13]: 6.7%; inhibition [14]: 16%; inhibition [15]: 55%; inhibition [16]: 6.2%; IC50 (MCF7): 14800 nM; inhibition [17]: 65%; IC50 [18]: 11 nM; inhibition [19]: 44%; inhibition [20]: 34%; inhibition [21]: 27%; inhibition [22]: 44%; inhibition [23]: 31%; inhibition [24]: 64%; inhibition [25]: 7.8%; inhibition [26]: 19%; inhibition [27]: 38%; inhibition [28]: 25%; IC50 [29]: 11 nM; inhibition [30]: 4.7%; inhibition [31]: 93.4%; inhibition [32]: 31%; inhibition [33]: 49%; inhibition [34]: 61%; inhibition [35]: 55%; inhibition [36]: 65%; inhibition [37]: 31%; inhibition [38]: 37%; IC50 (PC-3): 9320 nM; inhibition [39]: 13%; inhibition [40]: 43%; IC50 [41]: 500 nM; inhibition [42]: 25%; inhibition [43]: 4.2%; inhibition [44]: 40%; inhibition [45]: 30%; inhibition [46]: 33%; inhibition [47]: 65%
